# Experimental data published in ChEMBL document CHEMBL3272291, “Potential hypolipidemic agents derived from 3-hydroxy-17,17-dimethylgona-1,3,5(10),8,11,13-hexaene” (J Med Chem, 1977).
# Key:
# [1] = tested on: Rattus norvegicus; experiment: Cholesterol-lowering activity in propylthiouracil-induced hypercholesterolemic rat model assessed as change in plasma cholesterol at 10 mg/kg administered intragastrically relative to control; format: functional; settings: route intragastric
# In short: (§1)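 Male rats made hypercholesterolemic with propylthiouracil; compounds given intragastrically. Read-out is the percent change in plasma cholesterol concentration versus control. n=8 for control and for treated animals. Significance is by Student's t, with t greater than 1.65 taken as p < 0.05.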
# [2] = tested on: Mus musculus; experiment: Uterotropic activity in immature mouse assessed as change in uterus weight at 250 mg/kg, sc relative to control; format: organism-based; set-up: dose 250 mg/kg, route subcutaneous; settings: in vivo
# In short: (§2)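 Immature mice dosed subcutaneously or intragastrically. Uterine weight (mg) is compared between treated and control groups, reported as mean ± spread. n=10 for control and for treated animals.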
# [3] = tested on: Rattus norvegicus; experiment: Cholesterol-lowering activity in propylthiouracil-induced hypercholesterolemic rat model assessed as change in plasma cholesterol at 20 mg/kg administered intragastrically relative to control; format: functional; settings: route intragastric; in short: as §1
# [4] = tested on: Rattus norvegicus; experiment: Cholesterol-lowering activity in propylthiouracil-induced hypercholesterolemic rat model assessed as change in plasma cholesterol at 5 mg/kg administered intragastrically relative to control; format: functional; settings: route intragastric; in short: as §1
# [5] = tested on: Mus musculus; experiment: Uterotropic activity in immature mouse assessed as change in uterus weight at 625 mg/kg, sc relative to control; format: organism-based; set-up: dose 625 mg/kg, route subcutaneous; settings: in vivo; in short: as §2
# [6] = tested on: Mus musculus; experiment: Uterotropic activity in immature mouse assessed as change in uterus weight at 25 mg/kg, sc relative to control; format: Functional, organism-based; set-up: dose 25 mg/kg, route subcutaneous; settings: in vivo; in short: as §2
# [7] = tested on: Mus musculus; experiment: Uterotropic activity in immature mouse assessed as change in uterus weight at 250 mg/kg administered intragastrically relative to control; format: organism-based; set-up: dose 250 mg/kg, route intragastric; settings: in vivo, po; in short: as §2
# [8] = tested on: Rattus norvegicus; experiment: Hypolipidemic activity in normal rat assessed as reduction in cholesterol level at 0.2 % administered in diet for 5 days; format: functional; set-up: scale not given: the % may be the effect or the level left
# In short: (§3)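 Normal rats received compound at 0.2% in the diet. Plasma cholesterol and triglyceride are expressed as % of control. n=8 for control and for treated animals. Significance is by Student's t, with t greater than 1.65 taken as p < 0.05.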
# [9] = tested on: Rattus norvegicus; experiment: Hypolipidemic activity in normal rat assessed as reduction in triglyceride level at 0.2 % administered in diet for 5 days; format: functional; set-up: scale not given: the % may be the effect or the level left; in short: as §3
structure (smiles),measurement,setting,value
CC1(C)CCc2c1ccc1c2CCc2cc(O)ccc2-1,Activity,[1],-16%
same,Activity,[2],22.6 mg
same,Activity,[3],-10%
same,Activity,[4],4%
same,Activity,[5],34.9 mg
COc1ccc2c(c1)CCc1c-2ccc2c1CCC2(C)C,Activity,[1],1%
same,Activity,[2],22.6 mg
CCN(CC)CCOc1ccc2c(c1)CCc1c-2ccc2c1CCC2(C)C.O=C(O)C(=O)O,Activity,[1],-19%
same,Activity,[6],16.4 mg
same,Activity,[4],-14%
CC1(C)CCc2c1ccc1c2CCc2cc(OCCN3CCCC3)ccc2-1,Activity,[1],-17%
same,Activity,[6],11.2 mg
same,Activity,[4],-5%
same,Activity,[7],8.1 mg
CC(C)(Oc1ccc2c(c1)CCc1c-2ccc2c1CCC2(C)C)C(=O)O,Activity,[1],-18%
same,Activity,[8],75%
same,Activity,[6],17.2 mg
same,Activity,[9],69%
same,Activity,[7],8.4 mg
CCOC(=O)C(C)(C)Oc1ccc2c(c1)CCc1c-2ccc2c1CCC2(C)C,Activity,[1],-9%
CN1C(=O)[C@@H]2CC[C@@H]1[C@@H](OC(=O)C(C)(C)Oc1ccc3c(c1)CCc1c-3ccc3c1CCC3(C)C)C2,Activity,[1],-4%
CC(Oc1ccc2c(c1)CCc1c-2ccc2c1CCC2(C)C)C(=O)O (configuration not stated),Activity,[1],3%
CCOC(=O)COc1ccc2c(c1)CCc1c-2ccc2c1CCC2(C)C,Activity,[1],8%
CC(C)(CO)Oc1ccc2c(c1)CCc1c-2ccc2c1CCC2(C)C,Activity,[1],-25%
same,Activity,[2],13.4 mg
COC(=O)CCC(=O)OCC(C)(C)Oc1ccc2c(c1)CCc1c-2ccc2c1CCC2(C)C,Activity,[1],-18%
same,Activity,[2],15.7 mg
CC(C)(COC(=O)CCC(=O)O)Oc1ccc2c(c1)CCc1c-2ccc2c1CCC2(C)C,Activity,[1],-7%
same,Activity,[6],20.6 mg
CCOC(=O)C(C)(C)Oc1ccc(Cl)cc1 [CLOFIBRATE],Activity,[1],1%
same,Activity,[8],72%
same,Activity,[9],43%
